Assay outcomes as filed in PubChem BioAssay.
FXIa inh 1536: factor XIa (human) inhibition; AID 798; 220,000 tested, 0.14% active; inhibition, % at 5 µM; purified FXIa, Boc-Glu-Ala-Arg-AMC fluorogenic substrate;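 active means inhibition of at least 40%; inactive means inhibition below 40%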;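 further: fluorescence of freed AMC excited at 355 nm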
FXIIa inh: inhibitors of human coagulation factor XIIa; P00748; purified FXIIa, Boc-QGR-AMC fluorogenic substrate, 2 h; inhibition, % at 5 µM; 220,000 tested, 0.3% active; in the data active means inhibition above about 40%
hK5 inh: kallikrein 5 (human) inhibition; recombinant hK5, fluorogenic AMC substrate cleavage; AID 873; Q9Y337; 210,000 tested, 0.59% active; inhibition, % at 5 µM;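 active means inhibition of 40% or more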
thrombin 1536: thrombin (human) inhibition | 220,000 tested, 0.26% active | alpha-thrombin, Boc-VPR-AMC fluorogenic substrate cleavage | inhibition, % at 5 µM | AID 1046;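 active means inhibition at or above 40%; inactive means inhibition below 40%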
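Assay system: human alpha-thrombin enzyme. Reagent: Boc-VPR-AMC substrate, 15 µM final. Compound dosing: one concentration per compound, 5 µM, with 0.2% DMSO. Incubation: room-temperature reaction. Technique: AMC fluorescence, 355/460 nm. Measure: % inhibition relative to enzyme controls and enzyme-free blanks.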
Furin inh: human furin inhibition. P09958. inhibition, % at 20 µM or 30 µM. purified furin, fluorogenic substrate cleavage. AID 463115. 220,000 tested, 0.061% active; in the data active means inhibition above about 25%
Target sequence (P09958 108-714 limits assumed): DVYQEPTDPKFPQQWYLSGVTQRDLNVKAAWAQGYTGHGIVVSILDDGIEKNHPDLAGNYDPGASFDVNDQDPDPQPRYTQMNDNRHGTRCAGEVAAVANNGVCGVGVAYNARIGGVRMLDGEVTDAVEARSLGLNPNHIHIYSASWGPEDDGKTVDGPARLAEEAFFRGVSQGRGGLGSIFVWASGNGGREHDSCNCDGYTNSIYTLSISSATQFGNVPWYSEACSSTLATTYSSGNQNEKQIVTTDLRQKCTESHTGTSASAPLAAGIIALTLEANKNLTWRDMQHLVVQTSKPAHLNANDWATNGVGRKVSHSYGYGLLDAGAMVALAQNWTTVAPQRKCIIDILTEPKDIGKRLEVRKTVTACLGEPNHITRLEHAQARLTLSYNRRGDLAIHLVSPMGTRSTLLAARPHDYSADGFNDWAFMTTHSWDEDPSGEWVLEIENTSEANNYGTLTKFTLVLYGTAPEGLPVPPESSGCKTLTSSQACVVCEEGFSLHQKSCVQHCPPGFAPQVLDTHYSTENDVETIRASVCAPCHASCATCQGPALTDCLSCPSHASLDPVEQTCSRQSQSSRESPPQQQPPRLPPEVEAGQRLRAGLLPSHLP
Large screens that a line does not name were inactive. This is a sample that favours compounds with a hit; in the whole collection about 1.1% have one here.

COc1ccc(NC(=O)CSc2nc3ccccc3c(=O)n2CCCN2CCCCC2)c(OC)c1	hK5 inh 49
Cc1[nH]c2ccccc2c1NC(=O)CN1CCN(C(=O)c2ccco2)CC1	FXIIa inh 59
O=C(CO/N=C/c1ccccc1O)N1CCc2ccccc21	hK5 inh 44.5
COC(=O)c1ccc(NC(=S)Nc2ccc(O)cc2)cc1	FXIIa inh 61
CSc1nc(-c2ccccc2)nc(NC(C)=O)c1C(C)=O	none
COC(=O)c1ccccc1NC(=O)N1CCN(S(=O)(=O)c2ccc(Cl)cc2)CC1	hK5 inh 102
O=C(NCC1CCCO1)c1sc2cc(Cl)ccc2c1Cl (stereo not given)	none
NC(=O)NOCc1ccccc1	FXIa inh 1536 45
CCOC(=O)CSc1nc2ccccc2c(=O)n1CC	none
O=C(CSc1ncccn1)n1c2c(c3ccccc31)CCCC2	hK5 inh 77
CC1(C)CC(=O)C(C=Nc2ccc(O)cc2)=C(O)C1	none
COC(=O)c1ccc(NCC(=O)Nc2cc(C)cc(C)c2)cc1	FXIIa inh 57
Cc1cc(C)n(-c2nc3ccccc3n3c(C)nnc23)n1	none
CCc1ccc(NC(=O)c2ccc3ncsc3c2)cc1	hK5 inh 40
CC(=O)N(c1ccc(Cl)cc1)c1nc(C)cc(C)c1C#N	none
O=c1c2ccccc2nnn1CSc1nnc(COc2ccc(Cl)cc2)n1Cc1ccco1	hK5 inh 48
C[C@@H](Oc1ccccc1)c1nnn(Cc2ccccc2)c1-c1c([C@@H](C)Oc2ccccc2)nnn1Cc1ccccc1	none
COc1cc(C(=O)OCCNC(=O)c2ccncc2)cc(OC)c1OC	none
CCOc1ccc2[nH]cc(C(=O)N3CCN(CC)CC3)c(=O)c2c1	none
CC(C)(C)CC(=O)NC(=S)NCc1ccco1	none
Cc1cccc(NC(=O)CC2SC(=O)N(c3ccccc3)C2=O)c1 (stereo not given)	none
COc1ccc(CCn2cnc(=O)c(C#N)c2C)cc1OC	none
CC(C)NC(=O)CSc1nc(-c2ccccc2)cs1	FXIa inh 1536 46, thrombin 1536 40
CCOC(=O)CNC(=O)CSc1nnc(-c2ccc(OC)cc2)n1CC	none
O=C1CC(c2ccccc2)CC(=O)C1=CN1CCCC1 (stereo not given)	Furin inh 32.6
COc1ccc(C(=S)N2CCN(C)CC2)cc1Br	none
CC(C)(C)NC(=O)NC(=O)CSc1nnc(-c2ccccc2F)n1N	none
COc1ccc(CNc2nc(-c3cccnc3)nn2C(C)=O)cc1	thrombin 1536 99
CN(C)c1ccc(-c2nnn(CC(=O)Nc3ccccc3N3CCOCC3)n2)cc1	hK5 inh 66
CCCCc1nc2ccccc2c(NC(=O)CNC(C)(C)C)c1CCC	thrombin 1536 42.2
O=Cc1s/c(=N\S(=O)(=O)c2ccccc2)n(CCCCl)c1Cl	none
O=C(COC(=O)CCc1ccccc1)Nc1ncc(Cl)cc1Cl	thrombin 1536 42
CCN(c1ccccc1)S(=O)(=O)c1ccc(C(=O)Nc2nnc(COC)o2)cc1	FXIIa inh 55
COC(=O)c1c(C)nn(-c2ccccc2)c1-n1cccc1	thrombin 1536 41
O=C(c1cccs1)n1nc(-c2ccccc2)nc1NCc1ccc(F)cc1	none
COC(=O)/C(=C/Nc1ccccc1)[N+](=O)[O-]	FXIIa inh 46
CCCCNC(=O)CNC(=O)c1cccs1	none
Cc1cccc(NS(=O)(=O)c2cc(C(=O)N3CCOCC3)ccc2Cl)c1	none
O=C(C[n+]1ccc(/C=N/O)cc1)N1CCCCC1	none
COc1ccc(NC(=O)c2ccco2)cc1NC(=O)c1cc2ccccc2o1	hK5 inh 54
COCC1CCN(Cc2cn[nH]c2-c2ccc(OC)c(F)c2)C1 (stereo not given)	none
Cc1cc(C)nc(-n2nc(C)cc2Nc2ccccc2)n1	hK5 inh 54, thrombin 1536 104
COc1ccccc1NC(=O)c1sc2ncn(Cc3ccc(C)cc3)c(=O)c2c1C	thrombin 1536 99
COc1cccc(N2CCCn3c2nc2c3c(=O)n(CCN3CCOCC3)c(=O)n2C)c1	none
O=C1c2ccccc2C(Nc2ccc3c(c2)OCCO3)N1c1ccccn1 (stereo not given)	hK5 inh 51
Oc1ccc(NC(=S)Nc2ccc(O)cc2)cc1	none
CC(C)COc1ccc(CNC(=S)N/N=C/c2ccc([N+](=O)[O-])cc2)cc1	none
CSCCC(NC(=O)c1cncc(Br)c1)C(=O)O (stereo not given)	hK5 inh 52
O=C(Cc1ccccc1)NN1C(=O)c2ccccc2C1=O	none
COc1ccc(/C=C2/SC(=S)N(n3c(C)ccc3C)C2=O)cc1	FXIIa inh 83.7
CCOC(=O)C1(Cc2ccc(OC)cc2)CCN(C(=O)[C@@H]2CCCN2C(C)=O)CC1	none
O=C(COc1cccnc1[N+](=O)[O-])Nc1cccc(S(=O)(=O)N2CCCCC2)c1	none
O=C(CSc1nnc(C2CC2)n1Cc1ccccc1)NCc1ccccc1	none
CCOc1ccc(-c2cc(N)n(S(=O)(=O)c3ccc(OC)c(OC)c3)n2)cc1	none
N=C1C=CC=C2C1=NC1(CCCCC1)N2O	hK5 inh 98.2, thrombin 1536 104.0
Cc1cc(C(=O)Nc2ccc(N3CCOCC3)cc2)c2ccccc2n1	FXIIa inh 44.5
Cc1cc(C)cc(N2CCCn3c2nc2c3c(=O)n(CC(=O)OCc3ccccc3)c(=O)n2C)c1	none
COC(=O)C(C)Sc1nnc(Cc2cc(=O)[nH]c(=O)[nH]2)n1-c1ccc(Cl)cc1 (stereo not given)	FXIIa inh 42.6
CCc1ccccc1NC(=O)CSc1nc(-c2ccccc2)nn1C(=O)c1cccc([N+](=O)[O-])c1	none
CC(C)(C)c1ccc(Oc2ccc(NC(=O)CCCC(=O)O)cn2)cc1	FXIIa inh 47.4
CCOC(=O)C1=C(C)OC(N)=C(C#N)C1c1cc2c(cc1[N+](=O)[O-])OCO2 (stereo not given)	thrombin 1536 74.1
Cc1ccc(S(=O)(=O)N(Cc2ccccc2)c2ccccc2C(=O)NCc2ccco2)cc1	FXIIa inh 47
COc1cc(C(=O)O/N=C2/C=C(C)C(=O)C=C2C)cc(OC)c1OC	FXIIa inh 60.0
CCOc1ccc(/C=C2/SC(=S)N(n3c(C)ccc3C)C2=O)cc1	none
C=C(C(=O)c1ccccc1)C(C(=C)C(=O)c1ccccc1)c1ccc(OC)cc1	none
CCN(CC)c1ccc(S(=O)(=O)N(CC)CC)cc1NC(=O)c1cccnc1	none
COC(=O)c1[nH]c2cccc(OC)c2c1NC(=O)CN1CCN(c2cccc(OC)c2)C(C)C1 (stereo not given)	hK5 inh 125.2
COc1cc(C(=O)ON=C2C(C)=CC(=O)C=C2C)cc(OC)c1OC	none
O=C1OCC2OC(O)C(O)C(O)C2OC(=O)c2cc(O)c(O)c(O)c2-c2c(O)c(O)c3oc(=O)c4c(c(O)c(O)c5oc(=O)c2c3c54)-c2c1cc(O)c(O)c2O (stereo not given)	FXIa inh 1536 59.1
Nc1nc(SCC(=O)Nc2ccc(OCc3ccccc3)cc2)n[nH]1	hK5 inh 44
Cc1cc(/C=C2\SC(=S)N(C)C2=O)c(C)n1-c1cccc(O)c1	FXIa inh 1536 65
